In ChEMBL document CHEMBL2385076, “Discovery of 2-((1H-benzo[d]imidazol-1-yl)methyl)-4H-pyrido[1,2-a]pyrimidin-4-ones as novel PKM2 activators” (Bioorg Med Chem Lett, 2013):
Converted amounts (≈) assume the structure as drawn. The source made the active and inactive calls. No cut-off for these calls is given here.

How the values were obtained:
[1] = Intrinsic clearance in human liver microsomes; type: ADME, Microsome; conditions: read-out: CLH
Pyruvate kinase PKM [2] = biological target: T1, Pyruvate kinase PKM (Homo sapiens, UniProt P14618); assay: Activation of human PKM2 assessed as production of ATP at infinite concentration after 10 mins by lactate dehydrogenase-coupled enzyme assay relative to FBP
Outline: (§1)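 Coupled to lactate dehydrogenase, NADH loss read as the drop in absorbance at 340 nm. Reaction: 2nM human PKM2 (cleaved N-term his, 1-531), 2 mM PEP, 0.35 mM NADH, 4 units/mL LDH in 50 mM Tris pH 7.5 with KCl and 5 mM MgCl2. Compound preincubated 10 minutes at 32 °C, then 0.5mM ADP starts the reaction. Duplicates; 10-point curves; asymptote max = % activation at infinite concentration.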
Target sequence in this assay (P14618 2-531 limits assumed): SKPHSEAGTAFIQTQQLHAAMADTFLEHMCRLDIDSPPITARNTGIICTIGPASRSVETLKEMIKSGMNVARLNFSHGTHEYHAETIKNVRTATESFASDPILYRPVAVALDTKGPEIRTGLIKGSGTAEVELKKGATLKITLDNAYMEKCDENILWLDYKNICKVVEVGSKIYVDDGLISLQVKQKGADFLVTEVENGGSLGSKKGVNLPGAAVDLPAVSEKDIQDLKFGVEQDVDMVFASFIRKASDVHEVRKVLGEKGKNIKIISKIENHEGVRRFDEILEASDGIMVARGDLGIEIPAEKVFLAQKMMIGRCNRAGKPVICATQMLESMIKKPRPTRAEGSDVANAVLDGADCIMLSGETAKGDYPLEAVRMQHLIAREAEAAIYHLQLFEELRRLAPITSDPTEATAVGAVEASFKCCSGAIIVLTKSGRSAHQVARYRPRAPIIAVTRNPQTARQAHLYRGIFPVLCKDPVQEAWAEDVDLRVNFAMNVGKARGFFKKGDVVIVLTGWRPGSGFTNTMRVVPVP

[3] = Passive permeability from apical to basolateral side of dog RRCK cells; type: ADME, cell-based, Canis lupus familiaris, MDCKII-LE; conditions: MDCK, read-out: permeability
[4] = Kinetic solubility of the compound at pH 7.4; type: physicochemical; conditions: buffer, read-out: Kinetic_solubility
Pyruvate kinase PKM [5] = biological target: T1, Pyruvate kinase PKM; assay: Activation of human PKM2 assessed as production of ATP at 10 uM after 10 mins by high-throughput screening assay relative to control
Outline: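 High-throughput screen in which PKM2 activity was read as ATP production by luminescence, reported as % activation at 10 µM.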
Target sequence in this assay (P14618 2-531 limits assumed): as above

JHH2 = assay: Antiproliferative activity against human JHH2 cells at 10 uM after 5 days; type: functional, cell-based
Outline: (§2)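 Cells plated in Optimem-GlutaMax medium and cultured overnight before exposure to 10 µM compound. Viability measured with CytoTox-Glo after 5 days of treatment.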

SNU-182 = assay: Antiproliferative activity against human SNU182 cells at 10 uM after 5 days; type: functional, cell-based; outline: as §2
Pyruvate kinase PKM [6] = biological target: T1, Pyruvate kinase PKM; assay: Activation of PKM2 in human Huh7 cells assessed as formation of enzyme tetramers; type: cell-based; conditions: Huh-7
Target sequence in this assay (P14618 2-531 limits assumed): as above

Pyruvate kinase PKM [7] = biological target: T1, Pyruvate kinase PKM; assay: Activation of PKM2 in human Huh7 cells assessed as production of pyruvate and ATP by fluorescence assay; type: cell-based, Huh-7
Outline: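 Huh7 hepatocellular carcinoma cells were treated with compound and lysed, and the lysate was given PEP and ADP. The pyruvate formed was oxidized by pyruvate oxidase, and the fluorescence, proportional to pyruvate, was read as cellular pyruvate kinase activity.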
Target sequence in this assay (P14618 whole entry): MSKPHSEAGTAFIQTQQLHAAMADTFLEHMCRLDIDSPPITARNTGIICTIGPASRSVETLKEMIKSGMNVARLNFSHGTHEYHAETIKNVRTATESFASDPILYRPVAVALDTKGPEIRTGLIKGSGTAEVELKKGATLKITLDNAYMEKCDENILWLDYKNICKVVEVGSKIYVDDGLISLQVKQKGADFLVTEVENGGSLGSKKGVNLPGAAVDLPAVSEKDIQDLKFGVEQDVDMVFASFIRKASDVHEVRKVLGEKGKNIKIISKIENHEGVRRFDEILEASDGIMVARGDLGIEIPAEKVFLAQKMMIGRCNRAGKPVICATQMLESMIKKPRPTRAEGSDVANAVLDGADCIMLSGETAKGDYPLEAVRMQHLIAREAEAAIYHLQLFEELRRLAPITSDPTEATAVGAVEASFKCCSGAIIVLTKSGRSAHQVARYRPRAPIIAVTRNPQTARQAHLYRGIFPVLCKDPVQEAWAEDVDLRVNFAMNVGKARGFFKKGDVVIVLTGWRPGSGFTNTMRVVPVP

Pyruvate kinase PKM [8] = biological target: T1, Pyruvate kinase PKM; assay: Activation of PKM2 in human Snu182 cells assessed as extracellular acidification rate at 10 uM after 18 hrs; type: cell-based
Outline: (§3)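 Snu182 cells seeded at 12k/well in RPMI with 10% FBS and 2 mM glutamine, cultured overnight, then given 10 µM compound for 18 h at 37°C, 5% CO2. Medium switched to XF DMEM with 5 mM glucose plus 10 µM compound; OCR and ECAR measured on a Seahorse XF96 analyzer.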
Target sequence in this assay (P14618 2-531 limits assumed): as the sequence (P14618 2-531 limits assumed) above

SNU-449 = assay: Antiproliferative activity against human SNU449 cells at 10 uM after 5 days; type: functional, cell-based; outline: as §2
HT-29 = assay: Antiproliferative activity against human HT-29 cells at 10 uM after 5 days; type: functional; conditions: HT-29, 120 h; outline: as §2
Pyruvate kinase PKM [9] = biological target: T1, Pyruvate kinase PKM; assay: Activation of PKM2 in human Snu182 cells assessed as oxygen consumption rate at 10 uM after 18 hrs; type: cell-based; outline: as §3
Target sequence in this assay (P14618 2-531 limits assumed): as above

HuH-1 (human) = assay: Antiproliferative activity against human HuH1 cells at 10 uM after 5 days
Pyruvate kinase PKM [10] = biological target: T1, Pyruvate kinase PKM; assay: Activation of human PKM2 assessed as production of ATP at 10 uM after 10 mins by lactate dehydrogenase-coupled enzyme assay; outline: as §1
Target sequence in this assay (P14618 2-531 limits assumed): as above

Compound	microsomal CLint [1]	max activation (Pyruvate kinase PKM [2])	Papp A→B [3]	solubility kinetic [4]	further results
CCc1ccc(C)n2c(=O)cc(Cn3cnc4ccccc43)nc12	184 µL/min/mg	135%	16.2 ×10⁻⁶ cm/s		
CCc1nn2c(=O)cc(Cn3cnc4ccccc43)nc2s1	8 µL/min/mg	140%	17.6 ×10⁻⁶ cm/s		
Cc1sc2nc(Cn3cnc4ccccc43)cc(=O)n2c1C	12.5 µL/min/mg	160%	22.9 ×10⁻⁶ cm/s	141 µM (≈ 43.8 µg/mL)	
O=c1cc(Cn2cnc3ccccc32)nc2ccccn12		161%			
Cc1ccc2nc(Cn3c(Cc4ccccc4)nc4ccccc43)cc(=O)n2c1		148%			Activity (Pyruvate kinase PKM [5]): 155%
Cc1ccc2nc(Cn3cnc4ccccc43)cc(=O)n2c1		149%			
O=c1cc(Cn2cnc3ccccc32)nc2scc(-c3ccccc3)n12	8 µL/min/mg	167%	11.5 ×10⁻⁶ cm/s		
Cc1cccn2c(=O)cc(Cn3cnc4ccccc43)nc12	17.8 µL/min/mg	172%	24.2 ×10⁻⁶ cm/s	529 µM (≈ 154 µg/mL)	
O=c1cc(Cn2cnc3ccccc32)nc2sccn12	8 µL/min/mg	162%	17.3 ×10⁻⁶ cm/s	569 µM (≈ 161 µg/mL)	
Cc1ccc2nc(Cn3c(C)nc4ccccc43)cc(=O)n2c1					max activation (Pyruvate kinase PKM [10]): 73%
Cc1cn2c(=O)cc(Cn3cnc4ccccc43)nc2s1	8 µL/min/mg	189%	14.3 ×10⁻⁶ cm/s		
O=c1cc(Cn2cnc3ccccc32)nc2ccc(Cl)cn12	< 8 µL/min/mg	156%	22.2 ×10⁻⁶ cm/s	558 µM (≈ 173 µg/mL)	

Second part, led by results:

microsomal CLint [1]	max activation (Pyruvate kinase PKM [2])	Papp A→B [3]	solubility kinetic [4]	Compound	further results
< 8 µL/min/mg	123%	25.8 ×10⁻⁶ cm/s	580 µM (≈ 178 µg/mL)	COc1ccc2nc(Cn3cnc4ccccc43)cc(=O)n2c1	
13.3 µL/min/mg	161%	21.3 ×10⁻⁶ cm/s	586 µM (≈ 170 µg/mL)	Cc1ccn2c(=O)cc(Cn3cnc4ccccc43)nc2c1	
22.4 µL/min/mg	108%	8.8 ×10⁻⁶ cm/s	8.6 µM (≈ 3.17 µg/mL)	COc1cccc(NS(=O)(=O)c2cc3c(cc2Cl)NC(=O)CO3)c1	Activity (JHH2): inactive; Activity (SNU-182): inactive; Activity (Pyruvate kinase PKM [6]): Active; EC50 (Pyruvate kinase PKM [7]): 22 nM; Activity (Pyruvate kinase PKM [8]): 91.4%; Activity (SNU-449): inactive; inhibition at 10 µM (HT-29): 26.8%; Activity (Pyruvate kinase PKM [9]): 85.7%; Activity (HuH-1 (human)): inactive
8 µL/min/mg	136%	23.4 ×10⁻⁶ cm/s	117 µM (≈ 34.7 µg/mL)	Cc1csc2nc(Cn3cnc4ccccc43)cc(=O)n12	
